Where a name gives a salt, the structure may show the parent alone.
Experiments:
Tubulin = assay: Inhibition of tubulin (unknown origin) polymerization preincubated for 15 mins followed by GTP addition by turbidity based spectrophotometer analysis; format: protein-complex assay, Homo sapiens
OVCAR-8 = assay: Cytotoxicity against human OVCAR-8 cells assessed as cell growth inhibition incubated for 3 days by trypan blue exclusion assay; format: functional, cell-based; conditions: OVCAR-8, 72 h
MCF7 = assay: Cytotoxicity against human MCF7 cells assessed as cell growth inhibition incubated for 3 days by trypan blue exclusion assay; format: functional, cell-based; conditions: MCF7, 72 h
Method in brief: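 MCF-7 human breast carcinoma cells; growth inhibition; triplicate experiments.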

NCI/ADR-RES = assay: Cytotoxicity against human NCI/ADR-RES cells overexpressing p-glycoprotein assessed as cell growth inhibition incubated for 3 days by trypan blue exclusion assay; format: functional, cell-based; conditions: 72 h
Tubulin (Homo sapiens) = Tubulin (Homo sapiens) (UniProt P68371+Q9H4B7+P0DPH7+P68366+Q13509+Q71U36+P04350+Q3ZCM7+P07437+P68363+Q9BQE3+Q6PEY2+Q13885+Q9BVA1+Q9BUF5); assay: Inhibition of [3H]colchicine binding to tubulin (unknown origin) at 5 uM incubated for 10 mins relative to control; format: protein-complex assay
LAMA-84 [1] = assay: Antiproliferative activity against human LAMA-84 cells assessed as cell growth inhibition incubated for 48 hrs by MTT assay; conditions: LAMA-84, 48 h
LAMA-84 [2] = assay: Antiproliferative activity against human LAMA-84 cells overexpressing BCR/ABL assessed as cell growth inhibition
LAMA-84 [3] = assay: Antiproliferative activity against human LAMA-84 cells expressing BCR/ABL assessed as cell growth inhibition; format: functional, cell-based
Method in brief: (§1)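 KU812 or LAMA84 CML blast-crisis cells (BCR/ABL-expressing) exposed to increasing doses for 48 h; proliferation read by MTT assay; triplicate experiments.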

KU812 cell line = assay: Antiproliferative activity against human KU812 cells expressing BCR/ABL assessed as cell growth inhibition; format: functional, cell-based; method in brief: as §1

Structure (SMILES) | IC50 (Tubulin) [nM] | IC50 (MCF7) [nM] | inhibition (Tubulin (Homo sapiens)) [%] | further results
COc1cc(C(=O)c2cn(-c3ccccc3)cc2-c2cccc(N)c2)cc(OC)c1OC | 390 | 28 | 57 | IC50 (OVCAR-8): 190 nM; IC50 (NCI/ADR-RES): 110 nM
COc1cc(C(=O)c2cn(-c3cccc(C)c3)cc2-c2ccccc2)cc(OC)c1OC | 1700 | 120 | 82 | –
Cc1ccc(NC(=O)c2ccc(CN3CCN(C)CC3)cc2)cc1Nc1nccc(-c2cccnc2)n1 [IMATINIB MESYLATE] | – | – | – | IC50 (LAMA-84 [1]): 100 nM; IC50 (LAMA-84 [2]): 100 nM
COc1cc(C(=O)c2cn(-c3ccccc3)cc2-c2cccc(F)c2)cc(OC)c1OC | 630 | 57 | 53 | –
COc1cc(C(=O)c2cn(-c3ccccc3F)cc2-c2ccccc2)cc(OC)c1OC | 2000 | 85 | 29 | –
COc1cc(C(=O)c2cn(-c3cccc(F)c3)cc2-c2ccccc2)cc(OC)c1OC | 2900 | 350 | 42 | –
COc1cc(C(=O)c2ccn(-c3cccc(N)c3)c2)cc(OC)c1OC | – | – | – | IC50 (LAMA-84 [3]): 28 nM; IC50 (KU812 cell line): 28 nM
COc1cc(C(=O)c2cn(-c3cccc(N)c3)cc2-c2ccccc2)cc(OC)c1OC | 1100 | 74 | 82 | –

— ChEMBL document CHEMBL5252540, “3-Aroyl-1,4-diarylpyrroles Inhibit Chronic Myeloid Leukemia Cell Growth through an Interaction with Tubulin” (ACS Med Chem Lett, 2017)
